Data: ChEMBL document CHEMBL1155077, “Kinesin spindle protein (KSP) inhibitors. 9. Discovery of (2S)-4-(2,5-difluorophenyl)-n-[(3R,4S)-3-fluoro-1-methylpiperidin-4-yl]-2-(hydroxymethyl)-N-methyl-2-phenyl-2,5-dihydro-1H-pyrrole-1-carboxamide (MK-0731) for the treatment of taxane-refractory cancer” (J Med Chem, 2008)

Experiments:
[1] = tested on: A2780; test: Induction of mitotic arrest in human A2780 cells expressing MDR1 after 16 hrs; type: functional, cell-based; conditions: A2780, 16 h
[2] = Inhibition of human KSP
[3] = Ratio of IC50 for induction of mitotic arrest in human […] to IC50 for induction of mitotic arrest in […] human KB-V-1 cells; type: functional
In short: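 Phospho-nucleolin mitotic-arrest assay in parental KB-3-1 and MDR1-overexpressing KB-V-1 cells (>500-fold higher MDR1 mRNA). Cells were treated in triplicate for 16 h across 10 000 to 0.1 nM (11-point, half-log series; 0.1% DMSO final). Total nucleolin was bead-captured from lysates and phospho-nucleolin detected by TG3 antibody plus a ruthenium-labelled secondary. Ratio = IC50 (KB-V-1) / IC50 (KB-3-1).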

[4] = Dissociation constant, pKa by Sirius GLpKa titrator; type: physicochemical
In short: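 Potentiometric pKa measured on a Sirius GLpKa titrator; mean of n = 3 determinations unless marked as a single determination.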

[5] = tested on: Rattus norvegicus; test: AUC in rat at 1 mg/kg, iv; type: ADME, organism-based, Plasma; design: dose 1 mg/kg, route intravenous; conditions: in vivo
[6] = tested on: Rattus norvegicus; test: AUC in rat at 4 mg/kg, iv; type: ADME, organism-based, Plasma; design: dose 4 mg/kg, route intravenous; conditions: in vivo
[7] = tested on: Rattus norvegicus; test: AUC in rat at 12 mg/kg, iv; type: ADME, organism-based, Plasma; design: dose 12 mg/kg, route intravenous; conditions: in vivo
[8] = tested on: A2780; test: Induction of mitotic arrest in human A2780 cells […] clr:NU/NU-nuBR mouse assessed as minimum plasma concentration required to induce maximum mitotic arrest after 22 hrs; type: functional
[9] = Inhibition of human KSP in presence of 30% mouse serum
In short: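 KSP ATPase assay as the primary one (0.25 nM KSP motor domain, microtubules, 1 mM ATP, pH 6.8, 3 h at RT, quinaldine red phosphate read-out), run with 30% mouse serum dialysed against reaction buffer (12-14 kDa cutoff). Mean of at least 3 experiments unless noted.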

[10] = target: Voltage-gated inwardly rectifying potassium channel KCNH2 (Homo sapiens, UniProt Q12809)
Chain of Voltage-gated inwardly rectifying potassium channel KCNH2 (Q12809 whole entry): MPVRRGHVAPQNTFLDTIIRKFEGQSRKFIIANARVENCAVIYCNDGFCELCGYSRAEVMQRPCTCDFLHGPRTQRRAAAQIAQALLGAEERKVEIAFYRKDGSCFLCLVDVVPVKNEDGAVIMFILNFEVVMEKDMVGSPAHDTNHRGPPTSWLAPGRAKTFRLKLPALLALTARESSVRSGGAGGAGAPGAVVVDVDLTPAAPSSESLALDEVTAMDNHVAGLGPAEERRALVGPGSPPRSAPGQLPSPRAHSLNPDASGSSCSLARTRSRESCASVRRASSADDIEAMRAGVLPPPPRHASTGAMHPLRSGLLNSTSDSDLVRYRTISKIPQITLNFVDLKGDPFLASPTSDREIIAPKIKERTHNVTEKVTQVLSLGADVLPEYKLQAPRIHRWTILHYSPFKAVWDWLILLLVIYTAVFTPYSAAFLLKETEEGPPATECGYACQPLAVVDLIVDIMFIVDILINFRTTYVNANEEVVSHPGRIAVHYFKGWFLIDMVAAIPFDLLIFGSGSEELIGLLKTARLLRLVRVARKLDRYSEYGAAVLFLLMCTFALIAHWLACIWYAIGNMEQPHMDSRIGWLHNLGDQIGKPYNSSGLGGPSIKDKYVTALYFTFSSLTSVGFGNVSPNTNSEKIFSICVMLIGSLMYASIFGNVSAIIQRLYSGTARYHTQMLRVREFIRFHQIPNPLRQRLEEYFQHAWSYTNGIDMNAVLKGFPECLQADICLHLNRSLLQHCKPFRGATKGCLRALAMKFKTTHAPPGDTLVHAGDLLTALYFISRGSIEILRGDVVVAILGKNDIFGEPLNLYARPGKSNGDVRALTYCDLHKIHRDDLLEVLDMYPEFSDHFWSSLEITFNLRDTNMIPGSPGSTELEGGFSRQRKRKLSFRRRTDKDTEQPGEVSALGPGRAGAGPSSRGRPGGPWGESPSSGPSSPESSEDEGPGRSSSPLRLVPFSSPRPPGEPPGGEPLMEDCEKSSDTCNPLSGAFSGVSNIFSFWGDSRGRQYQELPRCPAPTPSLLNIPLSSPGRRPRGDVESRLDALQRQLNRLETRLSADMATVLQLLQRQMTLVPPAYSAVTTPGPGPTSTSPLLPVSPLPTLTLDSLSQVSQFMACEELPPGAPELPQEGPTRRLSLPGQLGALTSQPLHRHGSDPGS

Structure (SMILES)	EC50 [1] [nM]	IC50 [2] [nM]	pKa [4]	EC90 [8] [nM]	other results
CN1CC[C@@H](N(C)C(=O)N2CC(c3cc(F)ccc3F)=C[C@@]2(CO)c2ccccc2)[C@H](F)C1	37.6	11.9	–	–	Ratio [3]: 2.9
CN(C(=O)N1CC(c2cc(F)ccc2F)=C[C@@]1(CO)c1ccccc1)C1CCN(C2CC2)CC1	–	5.9	7.5	–	–
CN1CC[C@H](N(C)C(=O)N2CC(c3cc(F)ccc3F)=C[C@@]2(CO)c2ccccc2)[C@@H](F)C1	16.5	11.5	6.6	–	Ratio [3]: 2.4; IC50 [10]: 36900 nM
CN(C(=O)N1CC(c2cc(F)ccc2F)=C[C@@]1(CO)c1ccccc1)C1CCN(CC(F)F)CC1	–	34.1	4.9	–	–
CN(C(=O)N1CC(c2cc(F)ccc2F)=C[C@@]1(CO)c1ccccc1)C1CCNCC1	–	7.4	9.8	–	–
CN1CCC(N(C)C(=O)N2CC(c3cc(F)ccc3F)=C[C@@]2(CO)c2ccccc2)CC1	5.6	6.2	8.8	125	IC50 [9]: 29.1 nM
CN(C)C(=O)N1CC(c2cc(F)ccc2F)=C[C@@]1(CO)c1ccccc1	–	78	–	–	–
CN1CC[C@@H](N(C)C(=O)N2CC(c3cc(F)ccc3F)=C[C@@]2(CO)c2ccccc2)[C@@H](F)C1	13.8	13.3	–	–	Ratio [3]: 4.8

The next molecules have a lower IC50 [2] than those just listed; values first:

EC50 [1] [nM]	IC50 [2] [nM]	pKa [4]	EC90 [8] [nM]	Structure (SMILES)	other results
–	5.1	9.1	–	CN(C(=O)N1CC(c2cc(F)ccc2F)=C[C@@]1(CO)c1ccccc1)C1CCN(CC2CC2)CC1	–
4.8	5	7.6	100	CN(C(=O)N1CC(c2cc(F)ccc2F)=C[C@@]1(CO)c1ccccc1)C1CCN(CCF)CC1	AUC [5]: 0.5 µM·h; AUC [6]: 2.5 µM·h; AUC [7]: 9.5 µM·h; IC50 [9]: 38.8 nM
22.5	5	–	1425	CN(C)C(=O)N1CC(c2cc(F)ccc2F)=C[C@@]1(CC[C@@H](N)C(F)F)c1ccccc1	IC50 [10]: 15900 nM; IC50 [9]: 84.2 nM
–	4	–	400	CN1CCC(N(C)C(=O)N2CC(c3cc(F)ccc3F)=C[C@H]2c2ccccc2)CC1	–
> 10000	0.5	–	–	CC(=O)O[C@H]1C(=O)[C@@]2(C)[C@H]([C@H](OC(=O)c3ccccc3)[C@]3(O)C[C@H](OC(=O)[C@H](O)[C@@H](NC(=O)c4ccccc4)c4ccccc4)C(C)=C1C3(C)C)[C@]1(OC(C)=O)CO[C@@H]1C[C@@H]2O [PACLITAXEL]	–
